MrgX1 allo act: allosterically activates human MrgX1 receptor signaling | MrgX1-HEK293, Fluo-4 calcium flux, FDSS; stronger effect = higher value | B-score at 10 µM | 310,000 tested, 0.63% active | AID 588675;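 active means plate-corrected calcium response at least 3 library SD above typical, normal starting fluorescence, not activating the receptor alone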;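 further: compound read alongside a low EC10 to EC30 dose of BAM8-22 agonist; peak minus trough fluorescence over baseline measured at the second addition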
Target sequence (Q96LB2 whole entry, looked up): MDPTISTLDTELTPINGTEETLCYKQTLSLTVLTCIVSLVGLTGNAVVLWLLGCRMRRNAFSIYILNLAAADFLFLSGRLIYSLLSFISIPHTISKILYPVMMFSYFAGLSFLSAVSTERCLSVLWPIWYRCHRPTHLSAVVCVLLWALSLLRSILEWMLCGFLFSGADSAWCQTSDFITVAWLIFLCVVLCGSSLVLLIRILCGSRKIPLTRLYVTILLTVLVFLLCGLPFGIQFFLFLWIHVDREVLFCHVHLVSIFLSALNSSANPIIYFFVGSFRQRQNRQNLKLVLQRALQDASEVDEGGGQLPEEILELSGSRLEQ
PHOSPHO1 block: inhibitors of human PHOSPHO1 phosphatase; recombinant PHOSPHO1, absorbance phosphatase assay; AID 1565; Q8TCT1; inhibition, % at 13.3 µM; 290,000 tested, 1.1% active; in the data active means inhibition above about 60%
Target sequence (Q8TCT1 whole entry, looked up): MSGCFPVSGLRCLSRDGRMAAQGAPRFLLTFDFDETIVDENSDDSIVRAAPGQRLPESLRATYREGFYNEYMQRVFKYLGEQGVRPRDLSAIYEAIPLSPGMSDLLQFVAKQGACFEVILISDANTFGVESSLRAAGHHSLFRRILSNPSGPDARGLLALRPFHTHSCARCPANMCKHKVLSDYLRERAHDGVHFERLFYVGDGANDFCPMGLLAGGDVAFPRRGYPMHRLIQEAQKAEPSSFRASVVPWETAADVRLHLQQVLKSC
RGS4 inh: human RGS4 inhibition | B-score at 10 µM | 310,000 tested, 0.45% active | P49798 | HEK293 M3R/RGS4 inducible, Fluo-4 calcium flux; stronger effect = higher value; triggered by carbachol at its EC20;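 active means B-score, a plate-corrected calcium signal, over three deviations above library mean, with baseline fluorescence within five deviations of library mean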;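 further: RGS4 expression induced by doxycycline in cells with stable M3 receptor; B-score is computed from the integrated fluorescence ratio over baseline after carbachol; higher B-score means a larger calcium signal and so more RGS4 inhibition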
MrgX1 antagonist: human MrgX1 receptor antagonism, primary screen. Q96LB2. MRGX1-HEK293 calcium flux, Fluo-4, BAM8-22 antagonism; stronger effect = lower value. B-score at 10 µM. 310,000 tested, 1.3% active;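 active means calcium-response B-score plate-corrected more than 3 library SD below zero, starting fluorescence within 5 deviations, no agonist response on first addition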;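 further: peak minus trough fluorescence over baseline after final BAM8-22 challenge near maximal dose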
RGS4 act: RGS4 potentiation or activation; 310,000 tested, 0.92% active; HEK293 M3R/inducible RGS4, carbachol calcium flux Fluo4; stronger effect = lower value; AID 463111; B-score at 10 µM;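 active means B-score of the integrated calcium signal more than 4 SD below the library mean, with starting fluorescence not abnormally high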;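 further: negative B-score means reduced calcium response which marks RGS4 activation or potentiation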
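Material: Inducible-RGS4 HEK293 cells carrying M3 receptor; also added: carbachol at ECmax as muscarinic agonist stimulus; incubation: compound preincubation 20 min at room temperature before agonist; signal: Fluo4-AM (2 µM) calcium-flux fluorescence, kinetic read; measure: integrated calcium ratio converted to B score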
MrgX1 ag: activates human MrgX1 receptor signaling; Q96LB2; B-score at 10 µM; MrgX1-HEK293 cells, Fluo-4 calcium fluorescence, agonist mode; stronger effect = higher value; 310,000 tested, 0.44% active;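 active means calcium response B-score plate-corrected fluorescence ratio at least 3 library SD, with starting fluorescence B-score inside 5 SD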
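System – MrgX1-expressing HEK293 cells · Incubation – cells plated overnight, dye loaded 0.5 h 37 °C, 0.5 h room temperature · Technique – kinetic Fluo-4 NW fluorescence of intracellular calcium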
* = called active by the depositor; i = inactive; nt = no result shown. Shown are actives, neighbours in structure and some others; about 4.5% of the full set was active somewhere.

SMILES	MrgX1 allo act	PHOSPHO1 block	RGS4 inh	MrgX1 antagonist	RGS4 act	MrgX1 ag
COC(=O)c1ccc(CN(C(C)=O)c2ccccc2)o1	i	21	i	i	-7.3*	i
CCOCCCNC(=S)NCCNc1nc2c(C)cccc2cc1C#N	i	61*	i	i	i	i
CC(C)OCCCn1c(=O)c2ccccc2n2c(CCC(=O)NC3CCN(Cc4ccccc4)CC3)nnc12	i	7	i	i	i	i
CCCC[n+]1ccn(-c2nc3ccccc3nc2[N-]S(=O)(=O)c2cccs2)c1	i	77*	i	i	i	i
O=C(Cc1ccc(F)cc1)Nc1nc(-c2ccc(F)c(F)c2)cs1	i	29	i	i	i	i
O=C(CS(=O)CC(=O)N(CC(=O)NC1CCCC1)c1ccc2c(c1)OCCO2)Nc1ccc(F)cc1 (stereo not drawn)	i	33	i	i	i	i
COc1ccc(/C=N/NC(=S)Nc2ccccc2[N+](=O)[O-])cc1O	6.8*	-20	i	i	i	i
O=C(CSc1ncn(-c2ccccc2)n1)Nc1ccc2c(c1)OCO2	i	82*	i	i	i	i
Cn1c(=O)c(Nc2ccc(Cl)cc2)c2c3c(cccc31)C(=O)c1ccccc1-2	i	-13	i	i	-7*	i
Cc1cccc(CC(=O)NCCS(=O)(=O)N2CCN(c3cccc(Cl)c3)CC2)c1	i	nt	i	i	i	i
COc1ccc(CN2C(=O)/C(=C/c3ccc(-c4ccc(Cl)c(C(=O)O)c4)o3)SC2=S)cc1	nt	9	nt	nt	nt	nt
Cc1ccccc1NC(=O)c1sc2nc3c(c(-c4ccco4)c2c1N)CCC3	i	76*	i	i	i	i
Cc1ccccc1OCc1nc2ccccc2c(=O)n1/N=C/c1c[nH]c2ccccc12	i	-7	i	i	i	i
Cc1cc(-c2n[nH]c(=S)o2)c(C)n1-c1ccccc1	i	101*	i	i	i	i
c1ccc2c(c1)CCN(c1ncnc3c1[nH]c1ccccc13)C2	i	17	i	-8.2*	i	i
CC(C)NC(=O)C(c1ccc(F)cc1)N(C(=O)CCC(=O)Nc1ccccn1)c1cccc(F)c1 (stereo not drawn)	i	18	i	i	i	i
Cc1ccccc1NC(=S)C1=C(O)c2sccc2N(C)S1(=O)=O	i	92*	i	i	i	i
Cn1cnnc1Sc1ccc(/C=C/C(=O)c2ccc(O)cc2)cc1[N+](=O)[O-]	i	30	i	i	i	i
COc1ccc(-c2nnc(-c3cc4c(ccc5ccccc54)oc3=O)o2)cc1	i	6	i	i	-9*	i
Clc1ccc(OCc2nnc(SCc3nc4ccccc4[nH]3)n2Cc2ccco2)cc1	i	74*	i	i	i	i
Cc1ccc(C(=O)Nc2nnc(S(=O)(=O)N3CCC(C)CC3)s2)cc1	i	26	i	-6.4*	i	i
Cn1cccc1Cc1nnc(SCC(=O)N2CCN(c3ccccc3)CC2)n1-c1ccc(F)cc1	i	70*	i	i	i	i
COc1ccc(/C=C/C(=O)NC(=S)Nc2ccc(C(=O)O)cc2)cc1	i	67*	i	i	i	i
O=C(CCc1ccc(Oc2cc([N+](=O)[O-])cc([N+](=O)[O-])c2)cc1)N1CCCCCC1	i	-6	i	i	-10*	i
CCOc1ccc(NC(=O)NC2(C(=O)NCc3ccco3)CCCCC2)cc1	i	30	i	i	i	i
SMILES	MrgX1 allo act	PHOSPHO1 block	RGS4 inh	MrgX1 antagonist	RGS4 act	MrgX1 ag
CC(=O)c1c(C)[nH]c(C(=O)OCCOc2ccccc2)c1C	i	-18	i	i	i	i
CCOC(=O)/C=C/c1ccc2c(c1)S(=O)(=O)N(Cc1ccc(OC)cc1)[C@H]2CC(=O)OCC	i	nt	i	i	i	i
CCN(Cc1ccccc1)c1ccc(/C=N/NC(=S)NC(C)C)cc1	i	7	i	i	i	i
COc1ccccc1C(=O)C1CCCN(Cc2cccc3nccnc23)C1 (stereo not drawn)	i	60*	i	i	i	i
O=[N+]([O-])c1ccc(OC(F)F)c(/C=N/n2cnnc2)c1	i	33	i	i	i	i
Cn1nccc1C(=O)N1CCCC(N2CCN(Cc3ccc4c(c3)OCO4)CC2)C1 (stereo not drawn)	i	61*	i	i	i	i
O=C(NCCSCc1ccco1)Nc1ccccc1	i	74*	i	i	i	i
Cc1ccc(-n2c(C(C)C)nc3oc4ccccc4c(=O)c3c2=O)cc1	i	14	i	i	i	i
c1ccc2c(N3CCCCC3)nc(N3CCCC3)nc2c1	i	3	i	i	i	i
CN(C)CCCN(C(=O)CCS(=O)(=O)c1ccccc1)c1nc2cc3c(cc2s1)OCO3	i	32	i	i	-8.2*	i
O=C(O)CCCN1C(=O)/C(=C/c2cn(-c3ccccc3)nc2-c2cccs2)SC1=S	nt	72*	i	nt	i	nt
Cc1ccc(NCc2nnc(SCC(=O)O)n2-c2ccc(C)cc2)cc1	i	67*	i	i	i	i
CCCN(CCC)C(=O)C1CCCN(S(=O)(=O)c2ccc3c(c2)oc(=O)n3C)C1 (stereo not drawn)	i	24	i	i	i	i
COc1ccc(C2CC(c3ccc(Br)cc3)=NN2C(=O)c2cccnc2)cc1 (stereo not drawn)	i	-16	i	i	i	i
CCN(CC)c1ccc(/C=N/NC(=O)c2nnn(-c3nonc3N)c2-c2ccc(C)cc2)cc1	i	17	i	i	i	i
COc1ccc(NC(=O)CSc2nnc(Cc3cccn3C)n2-c2ccc(OC)cc2)cc1	i	2	i	i	i	i
CC(C)C(NC(=O)C(NC(=O)C1OC2OC(C)(C)OC2C2OC(C)(C)OC12)C(C)C)C(=O)O (stereo not drawn)	i	14	i	i	i	i
Cc1cc(C(C2C(=O)CC(C)(C)CC2=O)C2C(=O)CC(C)(C)CC2=O)cc(C)c1OC(F)F	i	32	i	i	i	63*
CSC1=NC2C(N1)N(C)C(=O)N2C (stereo not drawn)	i	78*	i	i	i	i
COc1ccccc1C(=O)NC(=O)COC(=O)Cn1[nH]c(=O)c2ccccc2c1=O	i	nt	i	-4.5*	i	i
CCCCOC(=O)Sc1nc2ccccc2o1	i	94*	i	i	i	i
COc1ccc2c(c1)C=C(CN1CCN(C(C)C)C(CCO)C1)CO2 (stereo not drawn)	i	40	i	i	i	i

Source: PubChem
